Measurements reported in ChEMBL document CHEMBL4011649 (J Med Chem, 2017).
Active and inactive are the calls of the source. The calls are words filed in the database; no cut-off is given here.

Assays:
[1] = target: T1, 5-hydroxytryptamine receptor 2C (Rattus norvegicus, UniProt P08909); assay: Agonist activity at rat 5-HT2C receptor expressed in African clawed frog oocytes assessed as increase in current amplitude; format: cell-based
T1 sequence (P08909 whole entry): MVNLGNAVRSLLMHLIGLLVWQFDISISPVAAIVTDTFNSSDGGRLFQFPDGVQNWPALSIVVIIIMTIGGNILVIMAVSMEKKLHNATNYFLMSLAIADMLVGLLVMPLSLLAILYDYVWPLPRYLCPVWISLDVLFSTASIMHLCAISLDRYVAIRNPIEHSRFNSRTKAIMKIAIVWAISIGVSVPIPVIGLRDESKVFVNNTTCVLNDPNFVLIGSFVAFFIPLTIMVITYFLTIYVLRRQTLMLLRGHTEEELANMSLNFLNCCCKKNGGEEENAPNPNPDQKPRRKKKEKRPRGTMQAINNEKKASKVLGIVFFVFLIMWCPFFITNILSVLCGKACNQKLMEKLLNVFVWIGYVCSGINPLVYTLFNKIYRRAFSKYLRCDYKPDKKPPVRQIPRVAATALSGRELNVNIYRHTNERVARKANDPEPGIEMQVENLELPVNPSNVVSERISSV

5-HT2A receptor [2] = target: 5-HT2A receptor (Rattus norvegicus, UniProt P14842); assay: Agonist activity at rat 5-HT2A receptor expressed in African clawed frog oocytes assessed as increase in current amplitude relative to 5-HT; format: cell-based; details: African clawed frog oocytes expressing rat 5-HT2A receptor
Chain of 5-HT2A receptor (Rattus norvegicus, UniProt P14842) (P14842 whole entry, canonical isoform): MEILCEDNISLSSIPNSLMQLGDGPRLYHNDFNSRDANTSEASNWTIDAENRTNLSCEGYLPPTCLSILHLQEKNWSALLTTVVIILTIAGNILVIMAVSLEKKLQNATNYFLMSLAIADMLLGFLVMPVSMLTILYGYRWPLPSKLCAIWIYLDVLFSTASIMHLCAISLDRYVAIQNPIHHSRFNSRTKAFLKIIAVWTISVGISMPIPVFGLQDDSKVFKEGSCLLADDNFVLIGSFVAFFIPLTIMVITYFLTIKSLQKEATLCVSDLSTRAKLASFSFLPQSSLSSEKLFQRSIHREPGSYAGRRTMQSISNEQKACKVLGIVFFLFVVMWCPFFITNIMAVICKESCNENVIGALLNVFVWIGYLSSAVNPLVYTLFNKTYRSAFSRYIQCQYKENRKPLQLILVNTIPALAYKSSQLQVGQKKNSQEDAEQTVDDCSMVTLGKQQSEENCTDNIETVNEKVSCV

[3] = target: T2, 5-hydroxytryptamine receptor 2C (Homo sapiens) (UniProt P28335); assay: Agonist activity at human 5-HT2C-INI receptor isoform expressed in Flp-IN HEK293 cells assessed as induction of Gq-mediated calcium flux measured every second for 5 mins by Fluo-4 dye based FLIPR assay relative to serotonin; format: functional, cell-based
T2 sequence (whole entry): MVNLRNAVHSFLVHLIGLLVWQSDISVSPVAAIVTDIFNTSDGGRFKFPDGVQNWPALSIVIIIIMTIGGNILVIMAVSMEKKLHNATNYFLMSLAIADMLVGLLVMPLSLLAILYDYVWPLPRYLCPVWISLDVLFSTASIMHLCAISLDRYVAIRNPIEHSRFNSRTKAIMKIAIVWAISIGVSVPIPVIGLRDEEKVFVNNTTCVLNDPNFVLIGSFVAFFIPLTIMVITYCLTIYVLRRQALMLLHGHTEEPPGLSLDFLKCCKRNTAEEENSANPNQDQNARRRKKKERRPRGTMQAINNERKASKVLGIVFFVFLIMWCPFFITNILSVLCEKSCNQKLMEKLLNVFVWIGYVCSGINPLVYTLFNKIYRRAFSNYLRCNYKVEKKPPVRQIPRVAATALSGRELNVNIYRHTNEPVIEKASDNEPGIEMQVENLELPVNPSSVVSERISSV

5-HT2A receptor [4] = target: 5-HT2A receptor (Homo sapiens, UniProt P28223); assay: Agonist activity at human 5-HT2A receptor expressed in Flp-IN HEK293 cells assessed as induction of calcium flux measured every second for 5 mins by Fluo-4 dye based FLIPR assay relative to serotonin; format: cell-based; details: Flp-IN HEK293 cells expressing human 5-HT2A receptor
Chain of 5-HT2A receptor (Homo sapiens, UniProt P28223) (P28223 whole entry): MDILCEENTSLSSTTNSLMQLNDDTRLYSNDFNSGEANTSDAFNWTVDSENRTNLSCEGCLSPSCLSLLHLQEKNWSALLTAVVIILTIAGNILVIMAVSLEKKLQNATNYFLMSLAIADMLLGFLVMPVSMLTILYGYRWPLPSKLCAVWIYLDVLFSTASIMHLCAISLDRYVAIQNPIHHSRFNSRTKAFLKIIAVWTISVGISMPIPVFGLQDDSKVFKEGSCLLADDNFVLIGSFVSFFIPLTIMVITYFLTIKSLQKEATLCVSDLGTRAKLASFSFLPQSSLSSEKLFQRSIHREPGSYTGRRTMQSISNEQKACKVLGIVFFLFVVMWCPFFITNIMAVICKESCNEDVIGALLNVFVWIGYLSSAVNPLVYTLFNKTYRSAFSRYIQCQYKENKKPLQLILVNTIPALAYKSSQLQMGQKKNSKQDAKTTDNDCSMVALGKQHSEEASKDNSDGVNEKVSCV

[5] = target: T3, 5-hydroxytryptamine receptor 2B (Homo sapiens, UniProt P41595); assay: Displacement of [3H]-LSD from human 5-HT2B receptor expressed in HEKT cells after 90 mins by scintillation counting method; format: cell-based
T3 sequence (P41595 whole entry): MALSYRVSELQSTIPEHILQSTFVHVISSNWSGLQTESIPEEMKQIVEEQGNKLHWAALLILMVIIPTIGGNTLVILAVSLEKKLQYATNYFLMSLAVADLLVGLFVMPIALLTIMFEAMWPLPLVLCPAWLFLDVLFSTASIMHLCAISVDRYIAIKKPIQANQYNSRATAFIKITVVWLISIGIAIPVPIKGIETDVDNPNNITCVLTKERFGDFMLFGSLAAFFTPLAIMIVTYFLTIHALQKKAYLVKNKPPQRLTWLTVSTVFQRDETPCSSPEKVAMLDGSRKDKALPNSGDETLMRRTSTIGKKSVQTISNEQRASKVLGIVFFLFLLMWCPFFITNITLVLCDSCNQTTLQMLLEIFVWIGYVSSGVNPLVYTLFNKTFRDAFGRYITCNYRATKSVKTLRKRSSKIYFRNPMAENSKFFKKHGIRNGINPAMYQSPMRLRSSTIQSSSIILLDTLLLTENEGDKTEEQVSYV

Mus musculus [6] = assay: Antipsychotic activity in AMPH-induced hyperactivity C57BL/6J mouse model assessed as reduction in amphetamine-induced hyper-locomotion at 10 mg/kg, ip preincubated for 15 mins followed by AMPH addition measured after 90 mins; format: functional, organism-based
CYP1A2 = target: T4, CYP1A2 (Homo sapiens, UniProt P05177); assay: in vitro; details: liver microsomes, probe phenacetin
T4 sequence (P05177 whole entry): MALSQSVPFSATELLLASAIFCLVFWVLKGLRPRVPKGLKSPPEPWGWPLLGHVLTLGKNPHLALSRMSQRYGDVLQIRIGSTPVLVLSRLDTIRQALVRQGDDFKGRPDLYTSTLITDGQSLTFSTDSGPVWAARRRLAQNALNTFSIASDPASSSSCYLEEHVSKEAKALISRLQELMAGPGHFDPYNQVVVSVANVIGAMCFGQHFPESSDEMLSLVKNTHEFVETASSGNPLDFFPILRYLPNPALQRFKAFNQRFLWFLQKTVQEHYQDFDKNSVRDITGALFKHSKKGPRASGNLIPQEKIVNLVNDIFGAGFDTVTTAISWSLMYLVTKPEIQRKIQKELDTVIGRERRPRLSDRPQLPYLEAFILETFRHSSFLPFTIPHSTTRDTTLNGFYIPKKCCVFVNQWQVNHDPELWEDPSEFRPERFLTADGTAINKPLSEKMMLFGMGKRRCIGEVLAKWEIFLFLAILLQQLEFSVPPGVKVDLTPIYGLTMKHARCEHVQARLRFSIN

CYP3A4 = CYP3A4 (Homo sapiens, UniProt P08684); assay: in vitro; details: liver microsomes, probe midazolam
Chain of CYP3A4 (P08684 whole entry): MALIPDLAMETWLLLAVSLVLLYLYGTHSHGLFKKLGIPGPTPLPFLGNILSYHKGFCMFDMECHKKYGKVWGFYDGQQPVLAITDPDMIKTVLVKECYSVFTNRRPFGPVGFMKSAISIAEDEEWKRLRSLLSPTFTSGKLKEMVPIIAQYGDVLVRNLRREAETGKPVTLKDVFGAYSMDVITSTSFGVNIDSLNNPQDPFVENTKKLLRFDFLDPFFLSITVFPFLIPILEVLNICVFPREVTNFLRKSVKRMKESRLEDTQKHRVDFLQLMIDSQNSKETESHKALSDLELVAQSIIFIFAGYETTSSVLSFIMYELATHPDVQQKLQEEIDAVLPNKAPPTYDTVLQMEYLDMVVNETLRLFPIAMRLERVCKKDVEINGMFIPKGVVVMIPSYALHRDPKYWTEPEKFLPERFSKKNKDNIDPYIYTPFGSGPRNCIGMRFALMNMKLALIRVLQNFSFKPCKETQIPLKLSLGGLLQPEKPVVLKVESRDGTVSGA

Mus musculus [7] = assay: Antipsychotic activity in PCP-induced hyperactivity C57BL/6J mouse model assessed as reduction in PCP-induced hyper-locomotion at 10 to 20 mg/kg, ip preincubated for 15 mins followed by PCP addition measured after 60 mins; format: functional, organism-based
Method in brief: (§1)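 Male C57BL/6J mice, 9–10 weeks old. […] PCP 5 mg/kg followed, with activity recorded a further 60 min. Read-out was total distance from infrared beam breaks, analysed by one-way ANOVA.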

Mus musculus [8] = assay: Antipsychotic activity in AMPH-induced hyperactivity C57BL/6J mouse model assessed as reduction in amphetamine-induced hyper-locomotion at 20 mg/kg, ip preincubated for 15 mins followed by AMPH addition measured after 90 mins; format: functional, organism-based
CYP2D6 = CYP2D6 (Homo sapiens, UniProt P10635); assay: in vitro; details: liver microsomes, probe dextromethorphan
Chain of CYP2D6 (P10635 whole entry): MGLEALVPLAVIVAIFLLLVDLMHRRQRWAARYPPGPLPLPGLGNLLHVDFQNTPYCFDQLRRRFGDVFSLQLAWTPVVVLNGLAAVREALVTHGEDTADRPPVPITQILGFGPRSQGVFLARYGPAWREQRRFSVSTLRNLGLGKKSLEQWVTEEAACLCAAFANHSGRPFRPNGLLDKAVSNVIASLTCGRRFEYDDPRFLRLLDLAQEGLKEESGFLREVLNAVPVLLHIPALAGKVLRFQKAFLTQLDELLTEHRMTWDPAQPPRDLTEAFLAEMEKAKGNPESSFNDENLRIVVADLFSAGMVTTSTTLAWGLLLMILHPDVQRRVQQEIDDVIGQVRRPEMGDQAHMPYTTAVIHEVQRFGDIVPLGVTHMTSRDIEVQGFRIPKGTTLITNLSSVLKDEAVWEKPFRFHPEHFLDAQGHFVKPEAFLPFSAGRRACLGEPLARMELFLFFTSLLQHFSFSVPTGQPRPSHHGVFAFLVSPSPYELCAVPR

CYP2C9 = CYP2C9 (Homo sapiens, UniProt P11712); assay: in vitro; details: liver microsomes, probe tolbutamide
Chain of CYP2C9 (P11712 whole entry): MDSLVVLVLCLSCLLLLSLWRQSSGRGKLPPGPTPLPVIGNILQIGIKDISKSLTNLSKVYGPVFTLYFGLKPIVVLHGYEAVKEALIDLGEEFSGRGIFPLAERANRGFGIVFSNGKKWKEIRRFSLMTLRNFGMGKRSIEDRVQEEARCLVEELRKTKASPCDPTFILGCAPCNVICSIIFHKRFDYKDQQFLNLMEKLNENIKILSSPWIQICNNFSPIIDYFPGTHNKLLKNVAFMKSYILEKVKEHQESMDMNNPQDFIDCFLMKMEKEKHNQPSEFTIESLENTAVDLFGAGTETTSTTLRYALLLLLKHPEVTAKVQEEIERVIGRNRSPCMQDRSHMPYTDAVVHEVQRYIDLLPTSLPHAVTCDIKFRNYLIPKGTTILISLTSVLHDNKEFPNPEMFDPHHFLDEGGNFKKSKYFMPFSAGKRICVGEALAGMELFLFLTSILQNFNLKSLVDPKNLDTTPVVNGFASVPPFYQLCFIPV

Mus musculus [9] = assay: Toxicity in C57BL/6J mouse assessed as reduction in baseline locomotive activity at 10 to 20 mg/kg, ip after 15 mins; format: organism-based; details: in vivo
[10] = target: T2, 5-hydroxytryptamine receptor 2C (Homo sapiens); assay: Agonist activity at tTA containing TEV cleavage site-fused 5-HT2C-INI receptor isoform (unknown origin) expressed in TEV-fused beta-arrestin2 expressing HEK cells assessed as induction of beta-arrestin2 recruitment after 20 hrs by Tango assay relative to serotonin; format: cell-based
Method in brief: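 HTLA cells (HEK cells with TEV-fused β-arrestin-2 and tTA-driven luciferase) transfected with tTA-fused 5-HT2C-INI receptor carrying a TEV site. Luminescence read after 20 min lysis at room temperature. Normalized to % 5-HT and fitted sigmoidally. NA means no activity up to 10 μM. Mean of n = 3.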

[11] = target: T3, 5-hydroxytryptamine receptor 2B; assay: Agonist activity at human 5-HT2B receptor expressed in Flp-IN HEK293 cells assessed as induction of calcium flux up to 10 uM measured every second for 5 mins by Fluo-4 dye based FLIPR assay; format: cell-based; details: hek293, 5 min
[12] = target: Voltage-gated inwardly rectifying potassium channel KCNH2 (Homo sapiens, UniProt Q12809); assay: Inhibition of human ERG expressed in CHO cells by automated patch-clamp assay; format: cell-based
Chain of Voltage-gated inwardly rectifying potassium channel KCNH2 (Q12809 whole entry): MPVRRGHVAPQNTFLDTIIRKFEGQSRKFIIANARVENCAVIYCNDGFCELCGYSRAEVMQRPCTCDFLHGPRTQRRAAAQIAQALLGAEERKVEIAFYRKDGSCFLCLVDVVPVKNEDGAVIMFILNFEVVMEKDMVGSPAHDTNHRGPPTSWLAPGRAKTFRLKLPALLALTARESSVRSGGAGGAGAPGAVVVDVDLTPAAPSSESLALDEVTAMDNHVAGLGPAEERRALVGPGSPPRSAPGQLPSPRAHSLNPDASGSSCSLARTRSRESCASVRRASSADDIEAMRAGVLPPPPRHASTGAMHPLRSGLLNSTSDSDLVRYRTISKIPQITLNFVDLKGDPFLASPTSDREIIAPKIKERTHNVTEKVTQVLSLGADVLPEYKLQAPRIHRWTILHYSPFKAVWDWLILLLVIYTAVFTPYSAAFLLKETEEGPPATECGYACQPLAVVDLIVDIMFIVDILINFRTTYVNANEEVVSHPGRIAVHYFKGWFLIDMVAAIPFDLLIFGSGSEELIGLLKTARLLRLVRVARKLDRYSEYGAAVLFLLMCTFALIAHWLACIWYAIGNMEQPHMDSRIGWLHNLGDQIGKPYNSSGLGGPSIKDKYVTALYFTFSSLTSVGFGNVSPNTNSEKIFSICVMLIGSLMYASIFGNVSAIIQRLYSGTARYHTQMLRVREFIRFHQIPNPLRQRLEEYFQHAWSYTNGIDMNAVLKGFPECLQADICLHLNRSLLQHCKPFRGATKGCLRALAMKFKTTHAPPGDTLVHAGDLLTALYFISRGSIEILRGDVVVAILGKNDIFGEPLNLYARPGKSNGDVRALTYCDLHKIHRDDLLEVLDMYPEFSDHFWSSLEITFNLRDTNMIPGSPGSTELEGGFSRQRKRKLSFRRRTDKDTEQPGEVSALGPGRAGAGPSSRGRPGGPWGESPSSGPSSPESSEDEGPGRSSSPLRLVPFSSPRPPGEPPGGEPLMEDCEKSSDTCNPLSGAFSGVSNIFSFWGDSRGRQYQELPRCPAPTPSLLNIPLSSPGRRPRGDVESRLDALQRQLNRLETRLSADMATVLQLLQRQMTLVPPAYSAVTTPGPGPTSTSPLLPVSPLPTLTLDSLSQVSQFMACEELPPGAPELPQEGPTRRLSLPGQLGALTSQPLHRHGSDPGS
Method in brief: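 Read-out is an IC50 in µM for hERG inhibition, measured by automated patch-clamp on CHO cells.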

Mus musculus [13] = assay: Antipsychotic activity in AMPH-induced hyperactivity C57BL/6J mouse model assessed as reduction in amphetamine-induced hyper-locomotion at 3 mg/kg, ip preincubated for 15 mins followed by AMPH addition measured after 90 mins; format: functional, organism-based
Mus musculus [14] = assay: Toxicity in C57BL/6J mouse assessed as reduction in baseline locomotive activity at 3 mg/kg, ip after 15 mins; format: organism-based; details: in vivo
Mus musculus [15] = assay: Antipsychotic activity in PCP-induced hyperactivity C57BL/6J mouse model assessed as reduction in PCP-induced hyper-locomotion at 3 mg/kg, ip preincubated for 15 mins followed by PCP addition measured after 60 mins; format: functional, organism-based; method in brief: as §1

Molecule `COc1cc(CC(C)N)c(OC)cc1I` (centres undefined) has an EC50 [1] of 0.178 µM and an Emax (5-HT2A receptor [2]) of 46%.

For `COc1ccccc1CNC[C@H]1C[C@@H]1c1cc(F)ccc1OC.Cl`, the Emax [3] was 92%, the Emax at 5 min (5-HT2A receptor [4]) was 63% and the Ki [5] was 0.411 µM. The Activity (Mus musculus [6]) was “inactive”, the inhibition at 10 µM (CYP1A2) was 20.5% and the inhibition at 10 µM (CYP3A4) was 85.6%. The Activity (Mus musculus [7]) was “inactive”, the Activity (Mus musculus [8]) was “Active” and the inhibition at 10 µM (CYP2D6) was 68.9%. For the same molecule, the inhibition at 10 µM (CYP2C9) was 9.3%, the Activity (Mus musculus [9]) was “Non-Toxic” and the Emax [10] was 43%. The Activity [11] was “Not Active” and the IC50 [12] was 1.4 µM.

For `C[C@H]1CNCCc2ccc(Cl)cc21` [LORCASERIN], the Activity (Mus musculus [13]) was “Active”, the Activity (Mus musculus [14]) was “Toxic” and the Activity (Mus musculus [15]) was “inactive”.
